# According to ChEMBL document CHEMBL3351818, “Synthesis and biological evaluation of novel 3,4-diaryl-1,2,5-selenadiazol analogues of combretastatin A-4” (Eur J Med Chem, 2014):
# What was measured:
# Type in all cases: functional, cell-based
# [1] = Antiproliferative activity against human SGC7901 cells after 72 hrs by MTT assay; settings: SGC-7901, 72 h
# Summary of the method: (§1)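 Cells were seeded at 1–3 × 10⁴/well, depending on growth rate, and grown 24 h. Triplicate wells were then exposed to agents for 72 h at 37 °C in 5% CO₂. IC50 is the concentration giving 50% absorbance reduction versus vehicle, averaged from ≥3 independent experiments. SGC-7901 and HT-1080 were cultured in RPMI-1640 with 10% FBS.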
# [2] = test system: KB; experiment: Antiproliferative activity against human KB cells after 72 hrs by MTT assay; summary of the method: as §1
# [3] = Antiproliferative activity against human HT1080 cells after 72 hrs by MTT assay; settings: HT-1080, 72 h; summary of the method: as §1
Compound,IC50 [1],IC50 [2],IC50 [3]
COc1cc(-c2n[se]nc2-c2cccc(OCc3ccccc3)c2)cc(OC)c1OC,> 30 µM,10.7 µM,> 30 µM
COc1ccc(-c2n[se]nc2-c2ccc3c(c2)OCO3)cc1,8.28 µM,5.21 µM,> 30 µM
COc1ccc(-c2n[se]nc2-c2ccc3c(c2)OCO3)cc1N,> 30 µM,1.87 µM,13.5 µM
COc1ccc(-c2n[se]nc2-c2ccc3c(c2)OCO3)cc1O,3.68 µM,2.38 µM,0.73 µM
COc1ccc(/C=C\c2cc(OC)c(OC)c(OC)c2)cc1O [COMBRETASTATIN A4],0.028 µM,0.013 µM,0.0076 µM
CNc1cc(-c2n[se]nc2-c2cc(OC)c(OC)c(OC)c2)ccc1OC,> 30 µM,1.52 µM,0.98 µM
CCOc1ccc(-c2n[se]nc2-c2cc(OC)c(OC)c(OC)c2)cc1,0.23 µM,0.42 µM,0.16 µM
COc1ccc(-c2n[se]nc2-c2cc(OC)c(OC)c(OC)c2)cc1[N+](=O)[O-],> 30 µM,10.1 µM,24.8 µM
c1ccc2cc(-c3n[se]nc3-c3ccc4c(c3)OCO4)ccc2c1,17.3 µM,10.4 µM,23.3 µM
COc1cc(-c2n[se]nc2-c2cccc(O)c2)cc(OC)c1OC,> 30 µM,> 30 µM,5.98 µM
COc1cc(-c2n[se]nc2-c2ccc(Br)cc2)cc(OC)c1OC,10.9 µM,7.86 µM,7.4 µM
